Assay results collected from several papers.
≈ marks a conversion by molar mass, not a printed value.

SMILES | organism | assay | system | conditions | quantity | value
CC(C)(NC(=O)c1cc2c(Cl)cc(Cl)cc2[nH]1)c1cn(Cc2cccc(Cl)c2)nn1 | Cryptosporidium parvum | parasite growth, imaging | HCT-8 | 11 µM, 72 h, intracellular | inhibition | > 60%
N#CC(=Cc1cn(-c2ccccc2)nc1-c1ccccc1)C1=NC(=O)CS1 | Klebsiella pneumoniae | microbial growth, well diffusion |  | 100000 µg/mL | inhibition zone | 27 mm
CC(C)(NC(=O)c1cc2c(Cl)cc(Cl)cc2[nH]1)c1cn(Cc2ccccc2Cl)nn1 | Cryptosporidium parvum | parasite growth, imaging | HCT-8 | 11 µM, 72 h, intracellular | inhibition | > 60%
Nc1ncnc2c1ncn2[C@H]1C[C@H](O)[C@@H](COP(=O)(O)O)O1 | Cryptosporidium parvum | parasite growth, imaging | HCT-8 | 1 mM, 24 h, intracellular | activity vs control | 96.7%
NS(=O)(=O)c1ccc(-n2cc(COc3cccc4cccnc34)nn2)cc1 | Klebsiella pneumoniae | microbial growth, broth dilution | ATCC700603 |  | IC50 | 866 µg/mL (≈ 2270 µM)
NCCCCCN | Cryptosporidium parvum | parasite growth, imaging | HCT-8 | 1 mM, 24 h, intracellular | activity vs control | 96.3%
CCCCS(=O)(=O)Oc1cc(C(C)C)ccc1C | Klebsiella pneumoniae | microbial growth, broth dilution | ATCC700603 |  | IC50 | 95.5 µg/mL (≈ 353 µM)
O=C(O)CN1C(=O)/C(=C/c2ccc(-c3ccc(N(c4ccccc4)c4ccccc4)cc3)cc2)SC1=S | Streptococcus pneumoniae | microbial growth, broth dilution | ATCC49619 |  | MIC | 15.6 µg/mL (≈ 29.8 µM)
N#CC(=Cc1ccc(Cl)cc1)C1=NC(=O)C(=Cc2cn(-c3ccccc3)nc2-c2ccccc2)S1 | Klebsiella pneumoniae | microbial growth, well diffusion |  | 100000 µg/mL | inhibition zone | 21 mm
O=C(O)CN1C(=O)/C(=C/c2ccc(-c3ccc(N(c4ccccc4)c4ccccc4)cc3)c3ccccc23)NC1=S | Streptococcus pneumoniae | microbial growth, broth dilution | ATCC49619 |  | MIC | > 1000 µg/mL
O=C(O)c1cn(C2CC2)c2cc(N3CCNCC3)c(F)cc2c1=O | Klebsiella pneumoniae | microbial growth, broth dilution | ATCC700603 |  | IC50 | 0.25 µg/mL (≈ 0.754 µM)
CC(C)(NC(=O)c1cc2c(F)cc(F)cc2[nH]1)c1cn(Cc2ccc(Cl)c(Cl)c2)nn1 | Cryptosporidium parvum | parasite growth, imaging | HCT-8 | 11 µM, 72 h, intracellular | inhibition | ~30%
O=C(O)CN1C(=O)/C(=C/c2ccc(-c3ccc(N(c4ccccc4)c4ccccc4)cc3)cc2)NC1=S | Streptococcus pneumoniae | microbial killing, broth dilution | ATCC49619 |  | MBC | 125 µg/mL (≈ 247 µM)
Cc1ccc(-c2nn(-c3ccccc3)cc2C=c2sc(=CC#N)[nH]c2=O)cc1 | Klebsiella pneumoniae | microbial growth, well diffusion |  | 100000 µg/mL | inhibition zone | 16 mm
Cc1cccc2[nH]ccc12 | Cryptosporidium parvum | parasite growth | HCT-8 | 24 h, intracellular | EC90 | 552 µM
O=C1C=C(OCc2cn(-c3ccc(Cl)cc3)nn2)C(=O)c2ccccc21 | Klebsiella pneumoniae | microbial growth, broth dilution | ATCC700603 |  | IC50 | 348 µg/mL (≈ 951 µM)
O=C(O)CCc1ccc(O)cc1 | Cryptosporidium parvum | parasite growth, imaging | HCT-8 | 1 mM, 24 h, intracellular | activity vs control | 90.5%

SMILES | organism | assay | system | conditions | quantity | value
CN[C@H](CC(C)C)C(=O)N[C@H]1C(=O)N[C@@H](CC(N)=O)C(=O)N[C@H]2C(=O)N[C@H]3C(=O)N[C@H](C(=O)N[C@H](C(=O)O)c4cc(O)cc(O)c4-c4cc3ccc4O)[C@H](O)c3ccc(c(Cl)c3)Oc3cc2cc(c3O[C@@H]2O[C@H](CO)[C@@H](O)[C@H](O)[C@H]2O[C@H]2C[C@](C)(N)[C@H](O)[C@H](C)O2)Oc2ccc(cc2Cl)[C@H]1O | Streptococcus pneumoniae | microbial growth, broth dilution | ATCC49619 |  | MIC | 0.24 µg/mL (≈ 0.166 µM)
c1ccc(-n2cc(COc3cccc4cccnc34)nn2)cc1 | Klebsiella pneumoniae | microbial growth, broth dilution | ATCC700603 |  | IC50 | 401 µg/mL (≈ 1330 µM)
O=C(Nc1ccccc1-c1ccc(F)c(F)c1)c1nccnc1C(F)(F)F | Alternaria kikuchiana | microbial growth |  |  | EC50 | 0.058 µg/mL
O=C1NC(=S)N/C1=C\c1ccc(-c2ccc(N(c3ccccc3)c3ccccc3)cc2)c2ccccc12 | Streptococcus pneumoniae | microbial growth, broth dilution | ATCC49619 |  | MIC | > 1000 µg/mL
COc1cccc2cc[nH]c12 | Cryptosporidium parvum | parasite growth | HCT-8 | 24 h, intracellular | EC90 | 682 µM
Clc1ccc(-n2cc(COc3cccc4cccnc34)nn2)cc1 | Klebsiella pneumoniae | microbial growth, broth dilution | ATCC700603 |  | IC50 | 554 µg/mL (≈ 1650 µM)
CCOC(=O)c1c(N)csc1-c1cn(-c2ccccc2)nc1-c1ccc(C)cc1 | Klebsiella pneumoniae | microbial killing, broth dilution |  |  | MBC | 0.25 µg/mL (≈ 0.62 µM)
Oc1ccc2cc[nH]c2c1 | Cryptosporidium parvum | parasite growth | HCT-8 | 24 h, intracellular | EC50 | 722 µM
COc1ccc(-n2cc(COC3=CC(=O)c4ccccc4C3=O)nn2)cc1 | Klebsiella pneumoniae | microbial growth, broth dilution | ATCC700603 |  | IC50 | 137 µg/mL (≈ 379 µM)
O=C1NC(=S)S/C1=C\c1ccc(-c2ccc(N(c3ccccc3)c3ccccc3)cc2)c2ccccc12 | Streptococcus pneumoniae | microbial killing, broth dilution | ATCC49619 |  | MBC | > 1000 µg/mL
Cc1ncc(CO)c(C(=O)O)c1O | Cryptosporidium parvum | parasite growth, imaging | HCT-8 | 1 mM, 24 h, intracellular | activity vs control | 105%
CCOC(=O)c1c(N)csc1-c1cn(-c2ccccc2)nc1-c1ccccc1 | Klebsiella pneumoniae | microbial growth, well diffusion |  | 100000 µg/mL | inhibition zone | 22 mm
O=C1NC(=S)S/C1=C\c1c2ccccc2c(-c2ccc(N(c3ccccc3)c3ccccc3)cc2)c2ccccc12 | Streptococcus pneumoniae | microbial killing, broth dilution | ATCC49619 |  | MBC | > 1000 µg/mL
Cc1ccc(C(C)C)cc1OS(=O)(=O)c1ccccc1 | Klebsiella pneumoniae | microbial growth, broth dilution | ATCC700603 |  | IC50 | 117 µg/mL
O=C1NC(=S)N/C1=C\c1c2ccccc2c(-c2ccc(N(c3ccccc3)c3ccccc3)cc2)c2ccccc12 | Streptococcus pneumoniae | microbial killing, broth dilution | ATCC49619 |  | MBC | > 1000 µg/mL
CNCC(=O)O | Cryptosporidium parvum | parasite growth, imaging | HCT-8 | 1 mM, 24 h, intracellular | activity vs control | 98%
